ChEMBL document CHEMBL2169846, “Design and synthesis of Pictet-Spengler condensation products that exhibit oncogenic-RAS synthetic lethality and induce non-apoptotic cell death” (Bioorg Med Chem Lett, 2012)
Activity calls are given as the source filed them. No cut-off for these calls is given here.

What was measured:
[1] = test system: BJeLR; assay: Cytotoxicity against human BJeLR cells expressing RAS G12V mutant at 10 uM at 12 hrs by trypan blue staining; format: functional, cell-based
[2] = test system: BJeLR; assay: Cytotoxicity against human BJeLR cells expressing RAS G12V mutant at 10 uM at 24 hrs by trypan blue staining; format: functional, cell-based
[3] = test system: BJeH; assay: Cytotoxicity against human BJeH cells expressing wild type RAS at 10 uM after 24 hrs by trypan blue staining; format: functional, cell-based
[4] = test system: BJeH; assay: Induction of reactive oxygen species production in human BJeH cells expressing wild type RAS after 6 hrs by DCF-based flow cytometric analysis; format: functional, cell-based
[5] = test system: BJeLR; assay: Induction of reactive oxygen species production in human BJeLR cells expressing RAS G12V mutant after 6 hrs by DCF-based flow cytometric analysis; format: functional, cell-based
[6] = Stability of the compound assessed as GSH adduct formation after 24 hrs by mass spectroscopy; format: physicochemical
[7] = test system: BJeH; assay: Induction of apoptosis in human BJeH cells expressing wild type RAS assessed as caspase 7 activation after 28 hrs by Apo-One assay; format: functional, cell-based
Summary of the method: (§1)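 BJ-TERT and BJ-TERT/LT/ST/RAS(V12) cells given compound as a two-fold, 14-point dilution series for 28 h. Alamar blue then added for viability, and caspase 3/7 activation detected by Apo-ONE in the same wells.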

[8] = Stability of the compound in phosphate buffered saline after 24 hrs by mass spectroscopy; format: physicochemical; details: buffer
[9] = test system: BJeLR; assay: Induction of apoptosis in human BJeLR cells expressing RAS G12V mutant assessed as caspase 7 activation after 28 hrs by Apo-One assay; format: functional, cell-based; summary of the method: as §1
[10] = biological target: E3 ubiquitin-protein ligase Mdm2 (Homo sapiens) (UniProt Q00987); assay: Inhibition of wild type Mdm2 at 20 ug/mL after 2 hrs by cell-based luciferase assay
Chain of E3 ubiquitin-protein ligase Mdm2 (Homo sapiens) (Q00987 whole entry, looked up): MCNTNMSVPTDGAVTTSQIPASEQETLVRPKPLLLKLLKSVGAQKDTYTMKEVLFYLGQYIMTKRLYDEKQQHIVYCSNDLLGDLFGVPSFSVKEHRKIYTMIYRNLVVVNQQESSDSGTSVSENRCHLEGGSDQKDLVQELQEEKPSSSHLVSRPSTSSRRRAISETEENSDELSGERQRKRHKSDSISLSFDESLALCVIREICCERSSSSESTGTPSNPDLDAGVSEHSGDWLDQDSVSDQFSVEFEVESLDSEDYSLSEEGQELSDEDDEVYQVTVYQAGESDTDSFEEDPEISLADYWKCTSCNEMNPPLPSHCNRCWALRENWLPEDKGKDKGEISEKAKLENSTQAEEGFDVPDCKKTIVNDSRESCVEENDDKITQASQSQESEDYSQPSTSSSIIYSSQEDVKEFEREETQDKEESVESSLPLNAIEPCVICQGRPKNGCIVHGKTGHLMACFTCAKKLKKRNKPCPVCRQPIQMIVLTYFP

[11] = test system: E3 ubiquitin-protein ligase Mdm2 (Homo sapiens), Q00987 [C464A]; assay: Inhibition of Mdm2 C464A mutant at 20 ug/mL after 2 hrs by cell-based luciferase assay
Chain of E3 ubiquitin-protein ligase Mdm2 (Homo sapiens), Q00987 [C464A] (Q00987 whole entry C464A): as the sequence (Q00987 whole entry, looked up) above, with C464A counted along it

[12] = test system: RKO; assay: Cytotoxicity against human RKO cells after 48 hrs by alamar blue assay; format: functional; details: read-out: LC50 (the source's name)
[13] = Cytotoxicity against human HT1299 cells after 48 hrs by alamar blue assay; format: functional; details: HT1299, 48 h, read-out: LC50 (the source's name)
[14] = Cytotoxicity against human BJeH cells expressing wild type RAS after 48 hrs by alamar blue assay; format: functional, cell-based; details: read-out: LC50 (the source's name)
[15] = Cytotoxicity against human BJeLR cells expressing RAS G12V mutant after 48 hrs by alamar blue assay; format: functional, cell-based; details: read-out: LC50 (the source's name)
[16] = test system: MCF7; assay: Cytotoxicity against human MCF7 cells at 20 ug/mL after 48 hrs by alamar blue assay; format: functional, cell-based
Summary of the method: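 Each cell line exposed for 48 h to a 2-fold, 12-point dilution series beginning at 20 µg/mL. Viability by Alamar blue; LC50 derived from the curves.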

[17] = Ratio of MEL24 LC50 to compound LC50 for human BJeLR cells expressing RAS G12V mutant; format: functional
[18] = Cytotoxicity against human BJeH cells expressing wild type RAS; format: functional; details: read-out: LC50 (the source's name)
[19] = Cytotoxicity against human BJeH-LT cells expressing wild type RAS; format: functional; details: read-out: LC50 (the source's name)
[20] = Cytotoxicity against human BJeLR cells expressing RAS G12V mutant; format: functional; details: read-out: LC50 (the source's name)
[21] = Cytotoxicity against human DRD cells expressing RAS G12V mutant; format: functional; details: read-out: LC50 (the source's name)
[22] = Growth inhibition of human BJeH cells expressing wild type RAS relative to control; format: functional
Summary of the method: (§2)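 Four cell lines treated for 48 h in a two-fold, 7-point dilution series. Viability by Alamar blue reading. LC50 and maximum growth-inhibitory efficacy were tabulated as ± SEM of triplicates.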

[23] = Growth inhibition of human BJeH-LT cells expressing wild type RAS relative to control; format: functional; summary of the method: as §2
[24] = Growth inhibition of human BJeLR cells expressing RAS G12V mutant relative to control; format: functional; summary of the method: as §2
[25] = Growth inhibition of human DRD cells expressing RAS G12V mutant relative to control; format: functional; summary of the method: as §2
[26] = Selectivity ratio of LC50 for human BJeH cells to LC50 for human BJeLR cells expressing RAS G12V mutant; format: functional
Summary of the method: (§3)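 LC50 of BJ-TERT divided by LC50 of the RAS(V12)-transformed line or of DRD cells.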

[27] = Selectivity ratio of LC50 for human BJeH cells to LC50 for human DRD cells; format: functional; summary of the method: as §3
[28] = test system: BJeLR; assay: Cytotoxicity against human BJeLR cells expressing RAS G12V mutant at 30 uM at 12 hrs by trypan blue staining; format: functional, cell-based
Summary of the method: (§4)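 Time-course in BJ-TERT/LT/ST/RAS^V12 cells exposed for the designated times to erastin (10 µM), test compound (30 µM) or RSL3 (0.57 µM) to follow onset of death. Data representative of duplicate experiments.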

[29] = test system: BJeLR; assay: Cytotoxicity against human BJeLR cells expressing RAS G12V mutant at 30 uM at 24 hrs by trypan blue staining; format: functional, cell-based; summary of the method: as §4
[30] = test system: BJeH; assay: Cytotoxicity against human BJeH cells expressing wild type RAS at 30 uM after 24 hrs by trypan blue staining; format: functional, cell-based
[31] = test system: BJeLR; assay: Cytotoxicity against human BJeLR cells expressing RAS G12V mutant at high concentration after 28 hrs by alamar blue assay; format: functional, cell-based
Summary of the method: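 BJ-TERT/LT/ST/RAS^V12 cells treated for 28 h across a two-fold, 14-point dilution series. Viability was read by Alamar blue, and caspase 3/7 activation was detected by Apo-ONE in the same cells.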

[32] = test system: BJeLR; assay: Induction of apoptosis in human BJeLR cells expressing RAS G12V mutant assessed as caspase 3 activation after 28 hrs by Apo-One assay; format: functional, cell-based; summary of the method: as §1
[33] = test system: BJeH; assay: Induction of apoptosis in human BJeH cells expressing wild type RAS assessed as caspase 3 activation after 28 hrs by Apo-One assay; format: functional, cell-based; summary of the method: as §1
[34] = test system: HT-1080; assay: Cytotoxicity against human HT1080 after 48 hrs by alamar blue assay in presence of z-VAD-fmk; format: functional, cell-based
Summary of the method: (§5)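 HT1080 cells given the test compound together with a rescue agent: deferoxamine 152 µM, α-tocopherol 100 µM, z-VAD-fmk 45 µM or Boc-D-fmk 50 µM. Viability read out afterwards.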

[35] = test system: HT-1080; assay: Cytotoxicity against human HT1080 after 48 hrs by alamar blue assay in presence of Boc-D-fmk; format: functional, cell-based; summary of the method: as §5
[36] = test system: HT-1080; assay: Cytotoxicity against human HT1080 after 48 hrs by alamar blue assay in presence of deferoxamine; format: functional, cell-based; summary of the method: as §5
[37] = test system: HT-1080; assay: Cytotoxicity against human HT1080 after 48 hrs by alamar blue assay in presence of alpha-tocopherol; format: functional, cell-based; summary of the method: as §5
[38] = test system: BJeH; assay: Induction of reactive oxygen species production in human BJeH cells expressing wild type RAS after 18 hrs by DCF-based flow cytometric analysis; format: functional, cell-based
[39] = test system: BJeLR; assay: Induction of reactive oxygen species production in human BJeLR cells expressing RAS G12V mutant after 18 hrs by DCF-based flow cytometric analysis; format: functional, cell-based
[40] = test system: BJeLR; assay: Cytotoxicity against human BJeLR cells expressing RAS G12V mutant at 0.57 uM at 12 hrs by trypan blue staining; format: functional, cell-based; summary of the method: as §4
[41] = test system: BJeLR; assay: Cytotoxicity against human BJeLR cells expressing RAS G12V mutant at 0.57 uM at 24 hrs by trypan blue staining; format: functional, cell-based; summary of the method: as §4
[42] = test system: BJeH; assay: Cytotoxicity against human BJeH cells expressing wild type RAS at 568 nM after 24 hrs by trypan blue staining; format: functional, cell-based

**Q.** Which Activity [1] does the source give for `CCOc1ccccc1-n1c(C(C)N2CCN(C(=O)COc3ccc(Cl)cc3)CC2)nc2ccccc2c1=O` (centres undefined) here?
**A.** Its Activity is “Active”.

**Q.** What about the Activity [2] of the same compound?
**A.** The Activity was “Active”.

**Q.** What about the Activity [3] of the same compound?
**A.** The Activity was “inactive”.

**Q.** What about the Activity [4] of the same compound?
**A.** The Activity was “Active”.

**Q.** And the Activity [5]?
**A.** The Activity was “Active”.

**Q.** For `CCOC(=O)C1c2c(c3ccccc3n2C)CCN1C(=O)OC` (centres undefined), which Stability [6] is on record?
**A.** The Stability was “Stable”.

**Q.** And the Activity [7]?
**A.** Its Activity is “inactive”.

**Q.** And the Stability [8]?
**A.** Its Stability is “Stable”.

**Q.** What about the Activity [9] of the same compound?
**A.** Its Activity is “inactive”.

**Q.** And the inhibition [10]?
**A.** The inhibition was “inactive”.

**Q.** And the inhibition [11]?
**A.** The inhibition was “inactive”.

**Q.** And the CC50 [12]?
**A.** The CC50 was 31.6 µM.

**Q.** What about the CC50 [13] of the same compound?
**A.** The CC50 was 30 µM.

**Q.** And the CC50 [14]?
**A.** Its CC50 is 63.2 µM.

**Q.** And the CC50 [15]?
**A.** Its CC50 is 6.3 µM.

**Q.** What about the Activity [16] of the same compound?
**A.** Its Activity is “inactive”.

**Q.** And the Ratio [17]?
**A.** Its Ratio is 4.

**Q.** What about the CC50 [18] of the same compound?
**A.** The CC50 was 179 µM.

**Q.** What about the CC50 [19] of the same compound?
**A.** The CC50 was 266 µM.

**Q.** What about the CC50 [20] of the same compound?
**A.** The CC50 was 20.3 µM.

**Q.** What about the CC50 [21] of the same compound?
**A.** The CC50 was 102 µM.

**Q.** What about the “growth inhibition (GI)” value [22] of the same compound?
**A.** The value was 22.1%.

**Q.** What about the “growth inhibition (GI)” value [23] of the same compound?
**A.** Its value is 8.5%.

**Q.** What about the “growth inhibition (GI)” value [24] of the same compound?
**A.** The value was 98.7%.

**Q.** And the “growth inhibition (GI)” value [25]?
**A.** Its value is 67%.

**Q.** What about the Ratio [26] of the same compound?
**A.** The Ratio was 10.

**Q.** And the Ratio [27]?
**A.** Its Ratio is 3.

**Q.** And the Activity [28]?
**A.** Its Activity is “Active”.

**Q.** And the Activity [29]?
**A.** Its Activity is “Active”.

**Q.** And the Activity [30]?
**A.** The Activity was “inactive”.

**Q.** What about the Activity [31] of the same compound?
**A.** The Activity was “Active”.

**Q.** And the Activity [32]?
**A.** The Activity was “inactive”.

**Q.** What about the Activity [33] of the same compound?
**A.** The Activity was “inactive”.

**Q.** What about the Activity [34] of the same compound?
**A.** The Activity was “Active”.

**Q.** And the Activity [35]?
**A.** The Activity was “Active”.

**Q.** What about the Activity [36] of the same compound?
**A.** Its Activity is “inactive”.

**Q.** And the Activity [37]?
**A.** Its Activity is “inactive”.

**Q.** What about the Activity [38] of the same compound?
**A.** The Activity was “Active”.

**Q.** What about the Activity [39] of the same compound?
**A.** Its Activity is “Active”.

**Q.** What does the source list for `COC(=O)c1ccc(C2c3[nH]c4ccccc4c3CC(C(=O)OC)N2C(=O)CCl)cc1` (centres undefined)?
**A.** Activity [40]: Active; Activity [41]: Active; Activity [42]: inactive; Activity [4]: Active; Activity [5]: Active
